Consider one compound from ChEMBL document CHEMBL4229344 (Eur J Med Chem, 2018).

SMILES strings stand for the structures. The source made the active and inactive calls.

In data set [1] the target is Calcium/calmodulin-dependent protein kinase type 1 (Homo sapiens) (UniProt Q14012). Nature of the data set: Binding affinity to wild-type human full length CAMK1 (M1 to L370 residues) expressed in bacterial expression system assessed as residual binding level at 1 uM by Kinomescan method relative to control. A digest of the protocol: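 Single-concentration (1 μM) competition-binding screen run by KINOMEscan against a panel of 468 purified kinases and mutants. The read-out is the relative binding activity of the test compound to each kinase.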

Data set [2] has as its target Death-associated protein kinase 2 (Homo sapiens) (UniProt Q9UIK4). Briefly: Binding affinity to wild-type human full length DAPK2 (M1 to S370 residues) expressed in bacterial expression system assessed as residual binding level at 1 uM by Kinomescan method relative to control. The procedure, abridged:
(§1)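 KINOMEscan competition binding against 468 purified kinases/mutants, test compound at 1 µM; residual binding relative to control.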

The target of data set [3] is Serine/threonine-protein kinase 17B (Homo sapiens) (UniProt O94768). Nature of the data set: Binding affinity to wild-type human full length DRAK2 (M1 to C372 residues) expressed in bacterial expression system assessed as residual binding level at 1 uM by Kinomescan method relative to control. The procedure, abridged: as §1
Chain of Serine/threonine-protein kinase 17B (Homo sapiens) (O94768 whole entry, the tested form may be a part): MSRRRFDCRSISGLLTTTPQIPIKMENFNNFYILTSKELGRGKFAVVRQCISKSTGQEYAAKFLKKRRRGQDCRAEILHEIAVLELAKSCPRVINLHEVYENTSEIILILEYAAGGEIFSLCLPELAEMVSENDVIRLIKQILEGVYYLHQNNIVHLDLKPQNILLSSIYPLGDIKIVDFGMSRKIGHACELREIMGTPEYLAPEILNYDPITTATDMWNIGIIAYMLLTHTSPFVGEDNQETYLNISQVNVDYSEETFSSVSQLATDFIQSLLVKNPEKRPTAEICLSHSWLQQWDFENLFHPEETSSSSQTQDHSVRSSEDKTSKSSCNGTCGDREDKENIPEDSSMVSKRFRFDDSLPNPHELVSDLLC
Data set [4] has as its target Epidermal growth factor receptor (Homo sapiens) (UniProt P00533). Briefly: Binding affinity to human partial length EGFR L747-T751del/Sins mutant expressed in bacterial expression system assessed as residual binding level at 1 uM by Kinomescan method relative to control. The procedure, abridged: (§2)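 Kinome-wide single-concentration binding screen (KINOMEscan) at 1 μM against a panel of 468 purified kinases and mutants. Read-out is relative binding of each kinase compared with control. Selectivity across the panel was summarised as an S(10) score.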

In data set [5] the target is Tyrosine-protein kinase HCK (Homo sapiens) (UniProt P08631). Briefly: Binding affinity to wild-type human full length HCK (M22 to P526 residues) expressed in bacterial expression system assessed as residual binding level at 1 uM by Kinomescan method relative to control. A digest of the protocol: as §1
For data set [6], the target named is Serine/threonine-protein kinase ICK (Homo sapiens) (UniProt Q9UPZ9). Nature of the data set: Binding affinity to wild-type human partial length ICK (M1 to P314 residues) expressed in mammalian expression system assessed as residual binding level at 1 uM by Kinomescan method relative to control.
Chain of Serine/threonine-protein kinase ICK (Homo sapiens) (Q9UPZ9 whole entry, the tested form may be a part): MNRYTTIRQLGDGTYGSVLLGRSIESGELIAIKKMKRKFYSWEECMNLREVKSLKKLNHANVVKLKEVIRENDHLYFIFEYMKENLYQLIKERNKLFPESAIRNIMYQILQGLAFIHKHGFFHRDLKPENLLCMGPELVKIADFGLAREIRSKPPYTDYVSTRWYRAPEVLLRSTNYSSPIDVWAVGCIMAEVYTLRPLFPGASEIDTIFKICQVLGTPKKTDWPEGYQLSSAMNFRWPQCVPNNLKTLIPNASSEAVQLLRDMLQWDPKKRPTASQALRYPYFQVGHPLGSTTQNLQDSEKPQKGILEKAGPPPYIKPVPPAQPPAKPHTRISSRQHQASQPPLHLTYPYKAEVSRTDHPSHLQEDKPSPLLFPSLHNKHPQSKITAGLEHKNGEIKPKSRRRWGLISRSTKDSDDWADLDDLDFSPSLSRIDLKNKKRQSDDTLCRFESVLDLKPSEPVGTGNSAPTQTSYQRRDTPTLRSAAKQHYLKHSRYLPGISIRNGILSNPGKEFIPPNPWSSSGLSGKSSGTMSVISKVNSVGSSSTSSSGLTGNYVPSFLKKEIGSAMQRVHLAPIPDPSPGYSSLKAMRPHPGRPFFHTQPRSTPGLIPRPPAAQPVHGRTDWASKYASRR
Data set [7] has as its target Dual specificity mitogen-activated protein kinase kinase 3 (Homo sapiens) (UniProt P46734). Nature of the data set: Binding affinity to wild-type human full length MEK3 (M1 to S318 residues) expressed in mammalian expression system assessed as residual binding level at 1 uM by Kinomescan method relative to control. A digest of the protocol:
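Single-concentration KINOMEscan (DiscoverX) binding screen at 1 μM against a panel of 468 purified kinases and mutants. The read-out is binding relative to control.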

In data set [8] the target is Maternal embryonic leucine zipper kinase (Homo sapiens) (UniProt Q14680). Nature of the data set: Binding affinity to wild-type human full length MELK (M1 to V651 residues) expressed in bacterial expression system assessed as residual binding level at 1 uM by Kinomescan method relative to control. A digest of the protocol: as §1
Chain of Maternal embryonic leucine zipper kinase (Homo sapiens) (Q14680 whole entry, looked up, the tested form may be a part): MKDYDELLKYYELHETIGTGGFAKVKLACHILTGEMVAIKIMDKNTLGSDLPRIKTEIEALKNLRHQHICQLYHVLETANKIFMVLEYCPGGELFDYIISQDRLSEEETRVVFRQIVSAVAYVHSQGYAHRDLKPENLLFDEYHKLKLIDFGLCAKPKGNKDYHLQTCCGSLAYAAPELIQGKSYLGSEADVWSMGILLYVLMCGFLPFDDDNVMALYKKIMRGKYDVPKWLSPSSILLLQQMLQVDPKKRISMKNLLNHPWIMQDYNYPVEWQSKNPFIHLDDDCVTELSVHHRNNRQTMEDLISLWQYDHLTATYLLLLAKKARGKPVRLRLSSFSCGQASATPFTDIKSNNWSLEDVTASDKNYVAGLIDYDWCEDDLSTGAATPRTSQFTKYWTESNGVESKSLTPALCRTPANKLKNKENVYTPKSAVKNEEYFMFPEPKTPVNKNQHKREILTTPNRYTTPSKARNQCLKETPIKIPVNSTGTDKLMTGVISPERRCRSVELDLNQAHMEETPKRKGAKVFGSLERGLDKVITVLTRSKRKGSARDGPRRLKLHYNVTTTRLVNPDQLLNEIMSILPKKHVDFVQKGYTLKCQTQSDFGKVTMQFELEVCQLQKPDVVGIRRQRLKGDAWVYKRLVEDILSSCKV
Data set [9] deals with Myosin-IIIa (Homo sapiens) (UniProt Q8NEV4). Nature of the data set: Binding affinity to wild-type human partial length MYO3A (M1 to K338 residues) expressed in bacterial expression system assessed as residual binding level at 1 uM by Kinomescan method relative to control. The procedure, abridged: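 Kinome-wide competition binding screen against a panel of 468 purified kinases/mutants, with the test compound at a single concentration of 1 μM. Read-out is the relative binding activity of each kinase in the presence of compound.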

For data set [10], the target named is Serine/threonine-protein kinase PAK 2 (Homo sapiens) (UniProt Q13177). Nature of the data set: Binding affinity to wild-type human partial length PAK2 (P151 to R525 residues) expressed in bacterial expression system assessed as residual binding level at 1 uM by Kinomescan method relative to control. A digest of the protocol: (§3)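 KINOMEscan competition binding against a panel of 468 purified kinases/mutants, compound tested at 1 μM; readout is relative binding activity versus control.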
Chain of Serine/threonine-protein kinase PAK 2 (Homo sapiens) (Q13177 whole entry, the tested form may be a part): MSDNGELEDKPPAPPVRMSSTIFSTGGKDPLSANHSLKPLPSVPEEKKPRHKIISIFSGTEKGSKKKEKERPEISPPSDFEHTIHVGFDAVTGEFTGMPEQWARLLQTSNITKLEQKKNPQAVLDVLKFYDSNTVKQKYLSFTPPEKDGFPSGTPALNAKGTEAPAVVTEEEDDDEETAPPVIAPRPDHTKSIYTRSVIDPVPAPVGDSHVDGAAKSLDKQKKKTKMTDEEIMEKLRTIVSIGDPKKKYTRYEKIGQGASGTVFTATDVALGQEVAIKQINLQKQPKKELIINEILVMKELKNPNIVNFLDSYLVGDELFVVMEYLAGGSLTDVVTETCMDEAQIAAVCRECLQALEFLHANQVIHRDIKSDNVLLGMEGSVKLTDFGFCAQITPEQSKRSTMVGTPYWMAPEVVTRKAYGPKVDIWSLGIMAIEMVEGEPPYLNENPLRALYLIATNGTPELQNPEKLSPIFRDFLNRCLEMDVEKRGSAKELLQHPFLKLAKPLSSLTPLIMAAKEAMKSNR

The target of data set [11] is Phosphorylase b kinase gamma catalytic chain, liver/testis isoform (Homo sapiens) (UniProt P15735). Nature of the data set: Binding affinity to wild-type human partial length PHKG2 (M1 to W300 residues) expressed in bacterial expression system assessed as residual binding level at 1 uM by Kinomescan method relative to control. The procedure, abridged: as §3
Chain of Phosphorylase b kinase gamma catalytic chain, liver/testis isoform (Homo sapiens) (P15735 whole entry, the tested form may be a part, canonical isoform): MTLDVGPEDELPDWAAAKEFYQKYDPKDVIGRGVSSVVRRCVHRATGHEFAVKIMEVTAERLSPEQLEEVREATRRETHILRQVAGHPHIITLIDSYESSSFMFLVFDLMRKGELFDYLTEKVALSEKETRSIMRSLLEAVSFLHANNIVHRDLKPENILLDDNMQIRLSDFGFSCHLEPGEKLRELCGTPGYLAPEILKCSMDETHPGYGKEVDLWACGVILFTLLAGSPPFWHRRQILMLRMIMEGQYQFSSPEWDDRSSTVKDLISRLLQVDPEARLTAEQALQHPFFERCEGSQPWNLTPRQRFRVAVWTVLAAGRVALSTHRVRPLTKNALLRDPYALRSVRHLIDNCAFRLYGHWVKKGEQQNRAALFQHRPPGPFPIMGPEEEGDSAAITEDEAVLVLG
The target of data set [12] is Serine/threonine-protein kinase PLK1 (Homo sapiens) (UniProt P53350). Briefly: Binding affinity to wild-type human partial length PLK1 (A33 to F325 residues) expressed in mammalian expression system assessed as residual binding level at 1 uM by Kinomescan method relative to control.
Data set [13] concerns the target Protein kinase C iota type (Homo sapiens) (UniProt P41743). Nature of the data set: Binding affinity to wild-type human partial length PRKCI (H215 to V587 residues) expressed in mammalian expression system assessed as residual binding level at 1 uM by Kinomescan method relative to control.
For data set [14], the target named is cGMP-dependent protein kinase 2 (Homo sapiens) (UniProt Q13237). Briefly: Binding affinity to wild-type human partial length PRKG2 (S422 to F762 residues) expressed in mammalian expression system assessed as residual binding level at 1 uM by Kinomescan method relative to control.
Chain of cGMP-dependent protein kinase 2 (Homo sapiens) (Q13237 whole entry, the tested form may be a part): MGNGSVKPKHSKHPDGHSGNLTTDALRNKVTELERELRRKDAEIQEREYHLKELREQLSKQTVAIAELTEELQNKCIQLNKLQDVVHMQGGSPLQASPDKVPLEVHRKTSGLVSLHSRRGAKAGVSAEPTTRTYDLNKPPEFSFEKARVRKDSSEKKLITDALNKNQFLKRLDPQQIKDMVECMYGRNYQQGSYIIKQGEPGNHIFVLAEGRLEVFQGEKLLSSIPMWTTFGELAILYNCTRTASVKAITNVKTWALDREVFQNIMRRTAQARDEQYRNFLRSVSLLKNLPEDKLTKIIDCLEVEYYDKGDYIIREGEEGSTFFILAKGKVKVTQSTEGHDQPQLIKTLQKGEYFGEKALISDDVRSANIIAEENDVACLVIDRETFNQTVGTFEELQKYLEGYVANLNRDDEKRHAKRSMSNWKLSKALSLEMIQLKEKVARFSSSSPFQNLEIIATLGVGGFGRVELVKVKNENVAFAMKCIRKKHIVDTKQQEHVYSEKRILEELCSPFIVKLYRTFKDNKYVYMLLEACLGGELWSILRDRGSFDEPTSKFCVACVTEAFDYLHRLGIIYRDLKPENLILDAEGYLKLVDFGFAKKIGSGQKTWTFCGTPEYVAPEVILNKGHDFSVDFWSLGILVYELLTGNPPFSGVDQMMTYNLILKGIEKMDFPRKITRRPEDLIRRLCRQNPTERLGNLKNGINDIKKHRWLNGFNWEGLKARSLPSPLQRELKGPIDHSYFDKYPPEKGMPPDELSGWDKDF
In data set [15] the test system is Proto-oncogene tyrosine-protein kinase receptor Ret (Homo sapiens), P07949 [V804L]. Nature of the data set: Binding affinity to human partial length RET V804L mutant (E713 to D1014 residues) expressed in bacterial expression system assessed as residual binding level at 1 uM by Kinomescan method relative to control. The procedure, abridged:
as §2

In data set [16] the target is Serine/threonine-protein kinase SIK2 (Homo sapiens) (UniProt Q9H0K1). Nature of the data set: Binding affinity to wild-type human full length SIK2 (M1 to N926 residues) expressed in bacterial expression system assessed as residual binding level at 1 uM by Kinomescan method relative to control. The procedure, abridged: as §1
Chain of Serine/threonine-protein kinase SIK2 (Homo sapiens) (Q9H0K1 whole entry, looked up, the tested form may be a part): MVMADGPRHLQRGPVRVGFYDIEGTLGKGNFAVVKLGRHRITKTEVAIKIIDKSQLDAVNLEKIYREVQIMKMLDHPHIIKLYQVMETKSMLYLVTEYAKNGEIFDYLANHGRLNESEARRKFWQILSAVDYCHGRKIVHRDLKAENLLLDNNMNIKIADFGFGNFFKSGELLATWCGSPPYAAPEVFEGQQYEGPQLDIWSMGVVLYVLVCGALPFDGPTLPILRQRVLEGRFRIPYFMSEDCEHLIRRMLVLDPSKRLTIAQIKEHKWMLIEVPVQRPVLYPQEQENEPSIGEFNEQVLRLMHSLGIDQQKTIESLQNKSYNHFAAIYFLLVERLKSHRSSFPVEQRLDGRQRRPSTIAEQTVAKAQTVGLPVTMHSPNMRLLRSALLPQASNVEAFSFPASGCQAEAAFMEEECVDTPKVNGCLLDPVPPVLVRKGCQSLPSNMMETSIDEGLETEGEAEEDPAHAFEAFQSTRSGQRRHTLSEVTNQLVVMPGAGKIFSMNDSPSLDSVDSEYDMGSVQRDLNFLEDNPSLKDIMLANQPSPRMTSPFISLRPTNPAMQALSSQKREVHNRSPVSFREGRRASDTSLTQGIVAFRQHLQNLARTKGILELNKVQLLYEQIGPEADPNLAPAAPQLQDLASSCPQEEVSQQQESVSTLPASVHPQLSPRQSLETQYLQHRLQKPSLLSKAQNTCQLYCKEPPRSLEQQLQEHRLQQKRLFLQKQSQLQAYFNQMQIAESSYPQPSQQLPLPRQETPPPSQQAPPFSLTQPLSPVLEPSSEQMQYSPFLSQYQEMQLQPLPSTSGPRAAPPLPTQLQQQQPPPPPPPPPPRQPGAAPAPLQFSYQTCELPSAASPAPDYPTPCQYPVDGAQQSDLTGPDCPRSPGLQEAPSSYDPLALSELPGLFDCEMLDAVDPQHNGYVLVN
In data set [17] the target is STE20-like serine/threonine-protein kinase (Homo sapiens) (UniProt Q9H2G2). Briefly: Binding affinity to wild-type human partial length SLK (S14 to A307 residues) expressed in bacterial expression system assessed as residual binding level at 1 uM by Kinomescan method relative to control.
For data set [18], the target named is SRSF protein kinase 1 (Homo sapiens) (UniProt Q96SB4). Nature of the data set: Binding affinity to wild-type human full length SRPK1 (M1 to S655 residues) expressed in bacterial expression system assessed as residual binding level at 1 uM by Kinomescan method relative to control. A digest of the protocol:
as §1

The target of data set [19] is Tyrosine-protein kinase TXK (Homo sapiens) (UniProt P42681). Briefly: Binding affinity to wild-type human partial length TXK (L238 to W527 residues) expressed in bacterial expression system assessed as residual binding level at 1 uM by Kinomescan method relative to control.
Data set [20] has as its target Mast/stem cell growth factor receptor Kit (Homo sapiens, UniProt P10721). Nature of the data set: Inhibition of c-KIT (unknown origin) using poly(4:1 Glu,Tyr) peptide as substrate preincubated for 1 hr followed by addition of ATP and measured after 30 mins by ADP-Glo bioluminescence assay.
Data set [21] in a line: Half life in Sprague-Dawley rat at 10 mg/kg, po. Type of data set: ADME, organism-based. As to conditions: in vivo.
The test system of data set [22] is EOL1. Nature of the data set: Induction of apoptosis in human EOL-1 cells assessed as cleaved PARP expression level at 3 to 100 nM after 24 hrs by Western blot analysis. Type of data set: functional, cell-based. A digest of the protocol:
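Cells exposed to compound or DMSO for the stated periods, then lysed and immunoblotted for PARP and caspase-3 cleavage, with β-actin as loading control. NCI-H1703 stimulation used PDGF AA at 100 ng/mL.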
On the technique in general: Immunoblotting shows a protein as a band on a membrane.

Chain of SRSF protein kinase 1 (Homo sapiens) (Q96SB4 whole entry, the tested form may be a part): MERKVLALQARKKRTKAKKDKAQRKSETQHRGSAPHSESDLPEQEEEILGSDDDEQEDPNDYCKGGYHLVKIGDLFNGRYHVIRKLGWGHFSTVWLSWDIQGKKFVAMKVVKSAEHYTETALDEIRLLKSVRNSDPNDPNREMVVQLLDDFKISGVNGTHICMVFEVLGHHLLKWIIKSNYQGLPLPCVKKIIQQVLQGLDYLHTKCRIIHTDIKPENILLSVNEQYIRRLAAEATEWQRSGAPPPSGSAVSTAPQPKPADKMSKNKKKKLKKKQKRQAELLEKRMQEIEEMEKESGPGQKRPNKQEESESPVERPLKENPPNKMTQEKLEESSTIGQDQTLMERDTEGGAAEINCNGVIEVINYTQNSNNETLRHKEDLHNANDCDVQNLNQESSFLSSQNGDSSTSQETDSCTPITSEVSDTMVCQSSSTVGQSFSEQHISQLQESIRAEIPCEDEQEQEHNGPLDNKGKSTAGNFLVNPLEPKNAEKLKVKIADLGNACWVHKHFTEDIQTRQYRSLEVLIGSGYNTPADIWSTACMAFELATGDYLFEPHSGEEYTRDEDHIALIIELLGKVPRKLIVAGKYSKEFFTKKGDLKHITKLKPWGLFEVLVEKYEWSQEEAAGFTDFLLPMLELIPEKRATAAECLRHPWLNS

In general, IC50 refers to the concentration at which inhibition is half-maximal. High values mean lower potency, low ones higher potency. In general, half-life refers to the time needed for the level to fall by half in the phase considered. Low values mean rapid decline, high ones slow decline. `Cc1ccc(NC(=O)c2ccc(CN(CCN(C)C)C(=O)c3cccnc3)cc2)cc1Nc1nccc(-c2cccnc2)n1`: the Activity in data set [1] was determined as 81%; in data set [2], 94%; in data set [3], 94%; in data set [4], 100%; in [5], 83%; in data set [6] it was 100%. Moreover, the Activity in [7] turned out to be 98%; in data set [8], 84%; in data set [9], 92%; in data set [10] it was 82%; in [11], 89%; in data set [12], 100%. Further, the Activity was found to be 100% in data set [13]; 100% in data set [14]; 97% in data set [15]; 87% in [16]; 100% in [17]; 92% in [18]. In data set [19], the Activity is 100%. This compound also came in with an IC50 in data set [20] greater than 10 µM. In data set [21], this compound gave a half-life of 2.03 h. Besides, the outcome in data set [22] was Active.
